Laboratory results from ChEMBL document CHEMBL1143014, “Cytotoxic activity of some natural and synthetic ent-kauranes” (J Nat Prod, 2007).

How the values were obtained:
Assay type in all cases: cell-based; call rule not given here
A549 = assay: Cytotoxicity against human A549 cells after 72 hrs; details: for Activity: human, a549, 72 h; for EC50: Homo sapiens, A549, 72 h
Outline: (§1)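 Sulforhodamine B assay run per the NCI procedure. Cells grown at 37 °C, humidified 5% CO2, in RPMI-1640 with 25 mM HEPES, […], 10% (v/v) FBS and 100 µg/mL kanamycin. Compounds dissolved in DMSO (final ≤1% v/v) and applied continuously for 72 h. EC50 is the concentration cutting cell number by 50%, interpolated from dose-response data. Assays run in triplicate. Doxorubicin served as positive control.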

PC-3 = assay: Cytotoxicity against human PC3 cells after 72 hrs; details: for Activity: human, pc-3, 72 h; for EC50: Homo sapiens, PC-3, 72 h; outline: as §1
1A9 = assay: Cytotoxicity against human 1A9 cells after 72 hrs; details: for Activity: human, 1a9, 72 h; for EC50: Homo sapiens, 1A9, 72 h; outline: as §1
MCF7 = assay: Cytotoxicity against human MCF7 cells after 72 hrs; details: for Activity: human, mcf7, 72 h; for EC50: Homo sapiens, MCF7, 72 h; outline: as §1
KB = assay: Cytotoxicity against human KB cells after 72 hrs; details: for Activity: human, kb; for EC50: Homo sapiens, KB; outline: as §1
[1] = Cytotoxicity against human multidrug-resistant KB-VIN cells after 72 hrs; details: for Activity: human, kb-vin; for EC50: Homo sapiens, KBVIN; outline: as §1

| SMILES | Activity (A549) | Activity (PC-3) | Activity (1A9) | Activity (MCF7) | Activity (KB) | Activity [1] | EC50 (A549) | EC50 (PC-3) | EC50 (1A9) | EC50 (MCF7) | EC50 (KB) | EC50 [1] |
| --- | --- | --- | --- | --- | --- | --- | --- | --- | --- | --- | --- | --- |
| C=C1[C@@H]2CC[C@@H]3[C@@](CCC4[C@H](C(=O)O)C[C@@H](O)C[C@]43C)(C2)[C@@H]1O (some centres not stated) [ATRACTYLIGENIN] | Not Active | Not Active | Not Active | Not Active | Not Active | Not Active |  |  |  |  |  |  |
| C=C1[C@@H]2CC[C@@H]3[C@@](CCC4[C@H](C(=O)OC)C/C(=N\NS(=O)(=O)c5ccc(C)cc5)C[C@]43C)(C2)[C@@H]1O (some centres not stated) |  |  |  |  |  |  | 24.5 µM | 15.8 µM | 7.5 µM | 18 µM | 18.1 µM | 20.4 µM |
| C=C1C(=O)[C@@]23CCC4[C@H](C(=O)OC)C[C@@H](OC(=O)c5ccc6c(c5)OCO6)C[C@@]4(C)[C@@H]2CC[C@@H]1C3 (some centres not stated) |  |  |  |  |  |  | 19 µM | 9.2 µM | 3 µM | 21.4 µM | 1.1 µM | 3 µM |
| C=C1C(=O)[C@@]23CCC4[C@H](C(=O)OC)CCC[C@@]4(C)[C@@H]2CC[C@@H]1C3 (some centres not stated) |  |  |  |  |  |  | 4.4 µM | 3.1 µM | 0.7 µM | 5 µM | 1.3 µM | 1.3 µM |
| C=C1C(=O)[C@@]23CCC4[C@H](C(=O)OC)C[C@@H](OC(C)=O)C[C@@]4(C)[C@@H]2CC[C@@H]1C3 (some centres not stated) |  |  |  |  |  |  | 3.3 µM | 1.4 µM | 0.5 µM | 0.9 µM | 3.6 µM | 4 µM |
| C=C1C(=O)[C@@]23CCC4[C@H](C(=O)OC)CC(=O)C[C@@]4(C)[C@@H]2CC[C@@H]1C3 (some centres not stated) [ATRACTYLIGENIN METHYL ESTER] |  |  |  |  |  |  | 3.4 µM | 1.1 µM | 0.2 µM | 1 µM | 1.6 µM | 1.6 µM |
| COc1cccc2c1C(=O)c1c(O)c3c(c(O)c1C2=O)C[C@@](O)(C(=O)CO)C[C@@H]3O[C@H]1C[C@H](N)[C@H](O)[C@H](C)O1 [DOXORUBICIN] |  |  |  |  |  |  | 0.9 µM | 2 µM | 0.1 µM | 0.2 µM | 0.4 µM | 1.7 µM |
| C=C1[C@@H]2CC[C@@H]3[C@@](CCC4[C@H](C(=O)OC)C[C@@H](O)C[C@]43C)(C2)[C@@H]1O (some centres not stated) [ATRACTYLIGENIN METHYL ESTER] | Not Active | Not Active | Not Active | Not Active | Not Active | Not Active |  |  |  |  |  |  |
| C=C1C(=O)[C@@]23CCC4[C@H](C(=O)OC)C[C@@H](OS(=O)(=O)c5ccc(C)cc5)C[C@@]4(C)[C@@H]2CC[C@@H]1C3 (some centres not stated) |  |  |  |  |  |  | 2.3 µM | 2.6 µM | 0.5 µM | 4.3 µM | 1.4 µM | 3.5 µM |
| C=C1C(=O)[C@@]23CCC4[C@H](C(=O)OC)C[C@@H](O)C[C@@]4(C)[C@@H]2CC[C@@H]1C3 (some centres not stated) |  |  |  |  |  |  | 1 µM | 4 µM | 0.3 µM | 2 µM | 1.5 µM | 2.6 µM |
| C=C1C(=O)[C@@]23CCC4[C@H](C(=O)OC)C[C@@H](OC(=O)[C@H](O)[C@@H](NC(=O)c5ccccc5)c5ccccc5)C[C@@]4(C)[C@@H]2CC[C@@H]1C3 (some centres not stated) |  |  |  |  |  |  | 1.7 µM | 0.6 µM | 0.4 µM | 1.5 µM | 2.6 µM | 3.5 µM |
| C=C1C(=O)[C@@]23CCC4[C@H](C(=O)OC)C[C@@H](OC(=O)[C@@H]5OC(c6ccccc6)=N[C@H]5c5ccccc5)C[C@@]4(C)[C@@H]2CC[C@@H]1C3 (some centres not stated) |  |  |  |  |  |  | 2.2 µM | 2.2 µM | 1.8 µM | 11.8 µM | 3 µM | 4.8 µM |
